# According to ChEMBL document CHEMBL3352785, “Study on one-pot four-component synthesis of 9-aryl-hexahydro-acridine-1,8-diones using SiO2-I as a new heterogeneous catalyst and their anticancer activity” (Bioorg Med Chem Lett, 2014):
# What was measured:
# [1] = test system: HepG2; test: Anticancer activity against human cells HepG2 cells assessed as growth inhibition after 48 hrs by MTT assay; type: functional, cell-based; conditions: HepG2, 48 h
# Method in brief: (§1)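 Cells grown in MEM with 10% heat-inactivated FBS, penicillin, streptomycin and amphotericin-B at 37 °C, 5% CO2, and trypsinized with TPVG. Seeded at 1 × 10⁴ cells/well and allowed to adhere for 24 h, then exposed to a range of concentrations for 48 h. MTT (2 mg/mL in PBS) added for 3 h, formazan dissolved in isopropanol, A540 read. Growth inhibition calculated as (control − test)/control × 100.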
# [2] = test system: MCF7; test: Anticancer activity against human cells MCF7 cells assessed as growth inhibition after 48 hrs by MTT assay; type: functional, cell-based; conditions: MCF7, 48 h; method in brief: as §1
Compound,IC50 [1] [µg/mL],IC50 [2] [µg/mL]
CC1(C)CC(=O)C2=C(C1)NC1=C(C(=O)CC(C)(C)C1)C2c1cccc(C#N)c1,1.4,4.7
COc1ccc(C2C3=C(CC(C)(C)CC3=O)NC3=C2C(=O)CC(C)(C)C3)cc1,8.2,9.6
COc1ccc(C2C3=C(CC(C)(C)CC3=O)NC3=C2C(=O)CC(C)(C)C3)cc1Br,2.2,5.3
CCOc1cccc(C2C3=C(CC(C)(C)CC3=O)NC3=C2C(=O)CC(C)(C)C3)c1,4.8,4.5
CC1(C)CC(=O)C2=C(C1)NC1=C(C(=O)CC(C)(C)C1)C2c1cc(F)ccc1O,8.6,6.2
CC1(C)CC(=O)C2=C(C1)NC1=C(C(=O)CC(C)(C)C1)C2c1ccccc1O,2.6,5.9
COc1ccc(C2C3=C(CC(C)(C)CC3=O)NC3=C2C(=O)CC(C)(C)C3)c(OC)c1,1.6,5
COc1cccc2c1C(=O)c1c(O)c3c(c(O)c1C2=O)C[C@@](O)(C(=O)CO)C[C@@H]3O[C@H]1C[C@H](N)[C@H](O)[C@H](C)O1 [DOXORUBICIN],1.21,1.09
